By IC50 is commonly meant the concentration that inhibits the measured activity by half.

Each structure is given as a SMILES string. Calls of active or inactive are those of the source. No cut-off for these calls is given here.

The subject of series [1] is Trypanosoma brucei rhodesiense. The series can be described thus: Antitrypanosomal activity against Trypanosoma brucei rhodesiense STIB 900 infected acute mouse model assessed as cured mouse at 5 mg/kg, ip daily for 4 days. Further details: dose 5 mg/kg. The series is classed as functional, organism-based. Summed up: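 STIB900 acute mouse model of trypanosomiasis with intraperitoneal dosing. The regimens were daily for 4 days at 20, 5 or 1 mg/kg, or a single 10 mg/kg dose. A cure is a mouse that survives and is parasite-free for 60 days. Average days of survival are also recorded.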

A further series relates to Plasmodium falciparum. Put plainly: Antiplasmodial activity against chloroquine-resistant Plasmodium falciparum K1. The series is classed as functional, organism-based. Summed up:
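In vitro IC50 against chloroquine-resistant P. falciparum K1, reported as the average of duplicate determinations.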

Series [2] in a line: Selectivity index, ratio of IC50 for rat L6 cells to IC50 for Trypanosoma brucei rhodesiense STIB 900. In kind it is toxicity, cell-based. To be noted: read-out: Ratio IC50. Summed up: (§1)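 Ratio of the L6 rat myoblast cytotoxicity IC50 to the IC50 against the parasite named in the line. Each IC50 is the average of duplicate determinations.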
Another series concerns Leishmania donovani. The series can be described thus: Antileishmanial activity against Leishmania donovani MHOM/SD/62/1S-CL2D axenic amastigotes. The series is classed as functional, organism-based. Summed up: (§2)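 IC50 values in µM, each the average of duplicate determinations. Parasites were T. b. rhodesiense STIB900 and axenic amastigotes of L. donovani MHOM/SD/62/1S-CL2D. Cytotoxicity was run on rat L6 myoblast cells.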

Another series deals with L6. Put plainly: Cytotoxicity against rat L6 cells. In kind it is cell-based. Summed up: as §2
Series [3] is described as follows: Selectivity index, ratio of IC50 for rat L6 cells to IC50 for chloroquine-resistant Plasmodium falciparum K1. In kind it is toxicity, cell-based. The conditions noted are these: read-out: Ratio IC50. Summed up: as §1
The subject of series [4] is Trypanosoma brucei rhodesiense. The series can be described thus: Antitrypanosomal activity against Trypanosoma brucei rhodesiense STIB 900 infected acute mouse model assessed as survival time at 5 mg/kg, ip administered daily for 4 days. The series is classed as functional. The conditions noted are these: route intraperitoneal. Summed up: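 STIB900 acute mouse model of T. b. rhodesiense infection, with intraperitoneal dosing. Read-out is the average days of survival of treated mice. Cures are counted as mice that survive and stay parasite-free for 60 days.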

Series [5] can be described thus: Selectivity index, ratio of IC50 for rat L6 cells to IC50 for Leishmania donovani MHOM/SD/62/1S-CL2D. In kind it is toxicity, cell-based. The conditions noted are these: read-out: Ratio IC50. Summed up:
as §1

Series [6] relates to Trypanosoma brucei rhodesiense. Put plainly: Antitrypanosomal activity against Trypanosoma brucei rhodesiense STIB 900 bloodstream trypomastigotes. In kind it is functional, organism-based. Summed up: as §2

Turning to `COc1cc(C(=N)NC(C)C)ccc1-c1cc2cc(C(=N)NC(C)C)ccc2o1`, the outcome in series [1] was inactive. For the same molecule, the IC50 with Plasmodium falciparum is 20 nM; in the series on Leishmania donovani it was 1.5 µM; in the series with L6 it was 98.1 µM; in series [6], 74 nM. Moreover, the selectivity ratio was found to be 1330 in series [2], 4900 in series [3] and 67 in series [5]. Also, the Survival in series [4] is over 39 days.

`COc1ccc(C2=NCCN2)cc1-c1cc2ccc(C3=NCCN3)cc2o1`: the outcome in series [1] was inactive. Also, the IC50 is 74 nM in the series on Plasmodium falciparum, 34 µM in the series with Leishmania donovani, 11.1 µM in the series on L6 and 17 nM in series [6]. In addition, the selectivity ratio came out at 653 in series [2], 150 in series [3] and 0.3 in series [5]. Also, the Survival in [4] was 25 days.

`c1ccc2[nH]c(-c3ccc(-c4cc5cc(-c6nc7ccccc7[nH]6)ccc5o4)cc3)nc2c1`: in [1], the result was inactive. The IC50 is 31 nM with Plasmodium falciparum, over 100 µM in the series with Leishmania donovani, 6.7 µM in the series on L6 and 249 nM in series [6]. Further, the results for the selectivity ratio in series [2], in series [3] and in series [5] were 27, 216 and 0.1, respectively. The Survival in [4] turned out to be 5.5 days.

Consider `COc1cc(C(=N)N)ccc1-c1cc2cc(C(=N)N)ccc2o1`, for which the IC50 in the series with Plasmodium falciparum was found to be 3 nM; in the series on Leishmania donovani it was 2 µM; in the series with L6 it was 157 µM; in series [6], 3 nM. The figures for the selectivity ratio in series [2], in [3] and in series [5] were 52300, 52300 and 80, respectively. Besides, the Survival in series [4] is over 47 days.

As to `COc1cc(C(=N)NC(C)C)ccc1-c1cc2ccc(C(=N)NC(C)C)cc2o1`, the IC50 with Plasmodium falciparum was 206 nM; in the series with Leishmania donovani, 32 µM; in the series on L6, over 181 µM; in [6], 54 nM. Besides, the results for the selectivity ratio in series [2], in [3] and in [5] were over 3350, over 879 and over 6, respectively. The Survival in series [4] was over 38 days.

In the case of `CC(C)NC(=N)c1ccc(-c2cc3ccc(C(=N)NC(C)C)cc3o2)cc1`, the IC50 with Plasmodium falciparum was 15 nM; in the series on Leishmania donovani it was 12 µM; in the series with L6, over 199 µM; in series [6], 148 nM. The selectivity ratio in series [2] was over 1340; in series [3], over 13300; in series [5], over 17. The Survival in [4] is over 38.5 days.

Turning to `Oc1ccc(C2=NCCN2)cc1-c1cc2ccc(C3=NCCN3)cc2o1`, the outcome in [1] was inactive. Also, the IC50 in the series on Plasmodium falciparum is 103 nM; in the series on Leishmania donovani, 35 µM; with L6 it was over 189 µM; in [6], 83 nM. In addition, the selectivity ratio in [2] is over 2280; in [3] it was over 1840; in [5], over 6. For the same molecule, the Survival in [4] came out at 14 days.

In the case of `COc1ccc(C(=N)N)cc1-c1cc2cc(C(=N)N)ccc2o1`, the IC50 is 40 nM in the series with Plasmodium falciparum, 5.7 µM in the series with Leishmania donovani, 179 µM in the series on L6 and 2 nM in series [6]. Besides, the figures for the selectivity ratio in series [2], in series [3] and in series [5] were 89500, 4480 and 31, respectively. Also, the Survival in series [4] is over 57 days.

Consider `c1ccc2[nH]c(-c3ccc4oc(-c5ccc(C6=NCCN6)cc5)cc4c3)nc2c1`, for which, in series [1], the outcome was inactive. Also, the concentration for half-maximal inhibition (IC50) in the series with Plasmodium falciparum was 40 nM; in the series on Leishmania donovani, 5.7 µM; in the series on L6, 6.1 µM; in [6], 122 nM. Further, the selectivity ratio was determined as 50 in series [2], 153 in series [3] and 1 in [5]. Besides, the Survival in series [4] turned out to be 11 days.

Regarding `COc1ccc(C(=N)N)cc1-c1cc2ccc(C(=N)N)cc2o1`, the IC50 was 18 nM with Plasmodium falciparum, 3.6 µM in the series with Leishmania donovani, 128 µM with L6 and 11 nM in series [6]. Further, the results for the selectivity ratio in series [2], in series [3] and in [5] were 11600, 7110 and 36, respectively. Besides, in series [4], the Survival is over 48 days.

As to `COc1ccc(C2=NCCN2)cc1-c1cc2cc(C3=NCCN3)ccc2o1`, the result in series [1] was inactive. The IC50 in the series with Plasmodium falciparum was 65 nM; in the series with Leishmania donovani, over 50 µM; with L6 it was 30.8 µM; in [6], 27 nM. Moreover, the selectivity ratio is 1140 in series [2], 474 in series [3] and under 0.6 in series [5]. For the same molecule, the Survival in [4] is 8.5 days.

`N=C(N)c1ccc(OCCCCCOc2ccc(C(=N)N)cc2)cc1` [PENTAMIDINE] displayed an IC50 in the series with Leishmania donovani of 1.8 µM. The Survival in [4] is over 45 days.

On to `N=C(N)c1ccc(O)c(-c2cc3ccc(C(=N)N)cc3o2)c1`, for which the IC50 with Plasmodium falciparum was 378 nM; in the series on Leishmania donovani it was 41 µM; in the series on L6 it was 164 µM; in [6] it was 29 nM. Besides, the selectivity ratio in series [2] came out at 5660; in [3], 434; in series [5] it was 4. For the same molecule, in series [4], the Survival was over 36 days.

For `N=C(N)c1ccc(-c2cc3ccc(C(=N)N)cc3o2)c(O)c1`, the IC50 in the series with Plasmodium falciparum is 70 nM; in the series on Leishmania donovani, 29 µM; in the series with L6, over 221 µM; in [6] it was 4 nM. For the same molecule, the selectivity ratio in series [2] is over 55200; in [3], over 3160; in series [5], over 8. For the same molecule, the Survival in series [4] was over 39 days.

`CC(C)NC(=N)c1cccc(-c2cc3cc(C(=N)NC(C)C)ccc3o2)c1`: the IC50 was 331 nM in the series with Plasmodium falciparum, 13 µM with Leishmania donovani, over 199 µM in the series on L6 and 473 nM in series [6]. The figures for the selectivity ratio in [2], in series [3] and in series [5] were over 421, over 601 and over 15, respectively.

Consider `COc1cc(C2=NCCN2)ccc1-c1cc2cc(C3=NCCN3)ccc2o1`, for which the IC50 in the series on Plasmodium falciparum is 31 nM; in the series on Leishmania donovani it was 60 µM; with L6, 7.4 µM; in series [6] it was 247 nM. Besides, the figures for the selectivity ratio in [2], in series [3] and in [5] were 30, 239 and 0.1, respectively.

In the case of `COc1cc(C(=N)NC(C)C)cc2cc(-c3ccc(C(=N)NC(C)C)cc3)oc12`, the IC50 in the series with Plasmodium falciparum is 48 nM; with Leishmania donovani, 15 µM; in the series with L6, over 190 µM; in [6] it was 90 nM. Besides, the selectivity ratio in series [2] is over 2110; in series [3], over 3960; in [5], over 12.

In the case of `COc1cc(C(=N)N)ccc1-c1cc2ccc(C(=N)N)cc2o1`, the IC50 amounted to 20 nM with Plasmodium falciparum, 3.7 µM in the series on Leishmania donovani, 108 µM in the series with L6 and 3 nM in [6]. Also, the selectivity ratio in series [2] worked out at 36000; in series [3], 5400; in [5] it was 29. In [4], the Survival is over 34.5 days.

Take `Oc1ccc(C2=NCCN2)cc1-c1cc2cc(C3=NCCN3)ccc2o1`: the IC50 is 23 nM in the series with Plasmodium falciparum, 57 µM with Leishmania donovani, over 199 µM with L6 and 227 nM in series [6]. The selectivity ratio was over 877 in series [2], over 8650 in series [3] and 4 in [5].

The values are drawn from ChEMBL document CHEMBL1142519, “Synthesis and antiprotozoal activity of cationic 2-phenylbenzofurans” (J Med Chem, 2008).
